Broadly, the pIC50 is the negative decadic logarithm of the IC50, by convention in mol/L. In general, inhibition refers to the share of the control response that was lost under treatment.

pIC50: −log10 of the molar value. Activity calls are given as the source filed them. No cut-off for these calls is given here.

The target in experiment [1] is NAD-dependent protein deacylase sirtuin-5, mitochondrial (Homo sapiens, UniProt Q9NXA8). Kind of experiment: Inhibition of SIRT5 using ZK(suc)A substrate after 1 hr by homogeneous fluorescence assay. The settings on record: for pIC50: read-out: IC50. An outline of the steps: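 Recombinant Sirt5 reacted with 200 µM succinyl-lysine AMC substrate ZK(s)A and 500 µM NAD+ in pH 8.0 Tris buffer (130 mM NaCl, 3 mM KCl, 1 mM MgCl2, 0.1% PEG8000) with DMSO <2%. Ran 1 h at 37 °C, then trypsin for 2 min at 37 °C. Conversion without inhibitor set to 4–10%. Inhibition calculated against DMSO control, at least two independent runs; IC50 from curve fit.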

Experiment [2] concerns the target T1, NAD-dependent protein deacetylase sirtuin-1 (Homo sapiens, UniProt Q96EB6).
T1 sequence (Q96EB6 whole entry): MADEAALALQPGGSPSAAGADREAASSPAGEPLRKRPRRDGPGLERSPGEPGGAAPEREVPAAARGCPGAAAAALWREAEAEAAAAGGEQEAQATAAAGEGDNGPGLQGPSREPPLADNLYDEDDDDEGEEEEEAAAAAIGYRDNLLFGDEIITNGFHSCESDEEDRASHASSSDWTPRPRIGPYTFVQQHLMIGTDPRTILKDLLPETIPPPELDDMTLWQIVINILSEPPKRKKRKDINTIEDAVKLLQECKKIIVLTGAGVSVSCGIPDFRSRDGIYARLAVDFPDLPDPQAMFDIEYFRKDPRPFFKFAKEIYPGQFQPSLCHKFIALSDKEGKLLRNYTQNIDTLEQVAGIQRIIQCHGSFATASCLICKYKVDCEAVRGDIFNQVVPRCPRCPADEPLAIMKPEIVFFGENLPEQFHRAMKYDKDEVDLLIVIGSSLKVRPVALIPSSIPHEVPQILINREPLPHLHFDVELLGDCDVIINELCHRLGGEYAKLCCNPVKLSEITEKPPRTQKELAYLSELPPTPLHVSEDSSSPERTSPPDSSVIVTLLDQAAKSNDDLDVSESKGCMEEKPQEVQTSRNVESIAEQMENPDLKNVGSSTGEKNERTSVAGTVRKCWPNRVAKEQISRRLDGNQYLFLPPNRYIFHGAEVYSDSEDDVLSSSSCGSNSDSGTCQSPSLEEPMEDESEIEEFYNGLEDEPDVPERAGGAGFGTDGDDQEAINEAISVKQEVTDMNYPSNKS
Kind of experiment: Inhibition of recombinant SIRT1 using ZMAL substrate after 4 hrs by homogeneous fluorescence assay. The settings on record: for pIC50: read-out: IC50.

For experiment [3], the target named is T2, NAD-dependent protein deacetylase sirtuin-3, mitochondrial (Homo sapiens) (UniProt Q9NTG7).
T2 sequence (whole entry): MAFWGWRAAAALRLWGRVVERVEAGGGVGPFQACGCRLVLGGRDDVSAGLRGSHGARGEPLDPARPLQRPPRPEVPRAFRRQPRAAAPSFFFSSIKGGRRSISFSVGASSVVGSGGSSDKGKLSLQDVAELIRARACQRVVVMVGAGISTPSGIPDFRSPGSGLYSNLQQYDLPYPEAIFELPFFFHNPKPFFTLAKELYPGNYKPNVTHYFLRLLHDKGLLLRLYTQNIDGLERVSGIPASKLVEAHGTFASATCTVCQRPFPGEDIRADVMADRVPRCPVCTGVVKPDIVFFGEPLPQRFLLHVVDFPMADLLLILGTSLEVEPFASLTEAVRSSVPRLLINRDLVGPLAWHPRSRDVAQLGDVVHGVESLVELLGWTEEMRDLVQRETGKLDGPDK
As to the kind of experiment: Inhibition of recombinant SIRT3 using ZMAL substrate at 50 uM after 4 hrs by homogeneous fluorescence assay. In a few lines:
(§1)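 Recombinant Sirt1, Sirt2 or Sirt3 incubated with 10.5 µM ZMAL and 500 µM NAD+ in pH 8.0 Tris buffer (137 mM NaCl, 2.7 mM KCl, 1 mM MgCl2) containing 5% DMSO. Ran 4 h at 37 °C, then trypsin developer with 8 mM nicotinamide for 20 min at 37 °C. Fluorescence at Ex 390/Em 460 nm. Conversion without inhibitor held at 10–30%. Inhibition calculated versus DMSO control, at least three independent runs; IC50 by curve fitting.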

Experiment [4] has as its target T3, NAD-dependent protein deacetylase sirtuin-2 (Homo sapiens) (UniProt Q8IXJ6).
T3 sequence (whole entry): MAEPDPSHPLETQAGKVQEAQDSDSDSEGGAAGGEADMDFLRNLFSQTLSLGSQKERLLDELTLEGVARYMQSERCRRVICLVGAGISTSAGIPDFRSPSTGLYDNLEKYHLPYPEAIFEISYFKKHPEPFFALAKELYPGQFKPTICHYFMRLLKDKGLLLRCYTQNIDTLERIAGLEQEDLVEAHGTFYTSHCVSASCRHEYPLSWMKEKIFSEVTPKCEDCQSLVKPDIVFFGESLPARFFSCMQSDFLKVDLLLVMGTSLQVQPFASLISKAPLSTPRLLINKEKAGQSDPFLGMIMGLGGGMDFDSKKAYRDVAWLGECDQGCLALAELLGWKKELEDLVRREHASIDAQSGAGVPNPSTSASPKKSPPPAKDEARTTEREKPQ
As to the kind of experiment: Inhibition of recombinant SIRT2 using ZMAL substrate at 50 uM after 4 hrs by homogeneous fluorescence assay. An outline of the steps: as §1

In experiment [5] the target is T4, NAD-dependent protein deacetylase sirtuin-2 (Homo sapiens, UniProt Q8IXJ6).
T4 sequence (Q8IXJ6 whole entry): T3 sequence (whole entry)
Kind of experiment: Inhibition of recombinant SIRT2 using ZMAL substrate after 4 hrs by homogeneous fluorescence assay.

For experiment [6], the target named is T5, NAD-dependent protein deacetylase sirtuin-3, mitochondrial (Homo sapiens, UniProt Q9NTG7).
T5 sequence (Q9NTG7 whole entry): T2 sequence (whole entry)
Kind of experiment: Inhibition of recombinant SIRT3 using ZMAL substrate after 4 hrs by homogeneous fluorescence assay.

NAD-dependent protein deacylase sirtuin-5, mitochondrial, sequence (Q9NXA8 whole entry): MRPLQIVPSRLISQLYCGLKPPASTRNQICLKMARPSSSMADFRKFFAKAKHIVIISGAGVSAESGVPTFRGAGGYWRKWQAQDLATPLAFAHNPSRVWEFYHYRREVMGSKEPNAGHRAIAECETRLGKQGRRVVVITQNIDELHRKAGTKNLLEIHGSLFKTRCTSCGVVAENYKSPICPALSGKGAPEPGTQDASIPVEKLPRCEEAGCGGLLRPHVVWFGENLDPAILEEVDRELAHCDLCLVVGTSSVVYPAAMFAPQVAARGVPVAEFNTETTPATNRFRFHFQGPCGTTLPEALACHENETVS

Consider `CCN1C(=O)/C(=C/c2c[nH]c3ccccc23)C(=O)NC1=S`, for which the negative logarithm of the IC50 (pIC50) in experiment [1] is 4.25; in experiment [2], 4.05. The inhibition entry in experiment [3] was “inactive”. In addition, the inhibition in experiment [4] was determined as 10%.

Take `NC(=O)C1CCCc2c1[nH]c1ccc(Cl)cc21` (stereo not given): the IC50 result in experiment [1] is on record as “Not Active”.

On to `CS(=O)(=O)O.Cn1cc(C2=C(c3cn(CCCSC(=N)N)c4ccccc34)C(=O)NC2=O)c2ccccc21`, for which the IC50 result in experiment [1] is “Not Active”.

With `C=CCN1C(=O)/C(=C/c2ccc(-c3cccc(Cl)c3Cl)o2)C(=O)NC1=S`, the results for the negative logarithm of the IC50 (pIC50) in experiment [1], in experiment [2] and in experiment [5] were 5.64, 5.28 and 5.01, respectively. Moreover, in experiment [3], the inhibition amounted to 41%.

`CCN1C(=O)/C(=C/c2ccc(OCc3ccccc3)cc2)C(=O)NC1=S`: the pIC50 in experiment [1] was 4.89; in experiment [2], 4.27; in experiment [5] it was 4.84. Further, in experiment [3], the inhibition was found to be 25%.

Turning to `CC(C)c1ccc(C=C2C(=O)NC(=S)NC2=O)cc1`, the pIC50 in experiment [1] is 4.40; in experiment [2] it was 4.91; in experiment [5], 4.83. Further, the inhibition in experiment [3] is 13%.

Regarding `O=C1NC(=S)NC(=O)C1=Cc1c[nH]c2ccccc12`, the negative logarithm of the IC50 (pIC50) in experiment [1] was 4.33; in experiment [2] it was 5.23; in experiment [5] it was 4.69. In addition, the inhibition in experiment [3] came out at 14%.

For `O=C1NC(=S)NC(=O)C1=Cc1ccc(OCc2ccc(Br)cc2)cc1`, the pIC50 in experiment [1] is 5.21; in experiment [2], 5.00; in experiment [5], 5.47.

As for `CN1C(=O)/C(=C/c2ccc(OCc3ccccc3)cc2)C(=O)NC1=S`, the pIC50 in experiment [1] was 4.75; in experiment [2] it was 4.25; in experiment [5], 5.00. Besides, the inhibition in experiment [3] was determined as 22%.

Regarding `O=C1NC(=S)NC(=O)C1=Cc1ccc(-c2cccc(Cl)c2Cl)o1`, the pIC50 in experiment [1] is 5.44; in experiment [2], 5.47; in experiment [5], 4.98. In addition, the inhibition in experiment [3] worked out at 30%.

For `COc1cc(C=C2C(=O)NC(=S)NC2=O)ccc1OCc1ccccc1Cl`, the pIC50 in experiment [1] is 4.91; in experiment [2], 5.17; in experiment [5] it was 5.12.

With `Cc1ccc(C(=O)Nc2ccc(S(=O)(=O)O)c3cc(S(=O)(=O)O)cc(S(=O)(=O)O)c23)cc1NC(=O)c1cccc(NC(=O)Nc2cccc(C(=O)Nc3cc(C(=O)Nc4ccc(S(=O)(=O)O)c5cc(S(=O)(=O)O)cc(S(=O)(=O)O)c45)ccc3C)c2)c1` [SURAMIN], the pIC50 in experiment [5] was 5.96. Besides, the IC50 entry in experiment [6] is “Not Active”.

With `CN1C(=O)/C(=C/c2c[nH]c3ccccc23)C(=O)NC1=S`, the figures for the negative-log IC50 (pIC50) in experiment [1] and in experiment [2] were 4.57 and 4.37, respectively. For the same compound, the inhibition is 17% in experiment [3] and 20% in experiment [4].

`CC(NC(=O)c1ccccc1/N=C/c1c(O)ccc2ccccc12)c1ccccc1` (stereo not given) [SIRTINOL]: the pIC50 in experiment [1] is 4.31. Further, the inhibition in experiment [3] was 24%.

Regarding `O=c1[nH]c(=S)[nH]c(-c2ccccc2)c1Cc1c(O)ccc2ccccc12` [CAMBINOL], in experiment [1], the pIC50 is 4.37.

Turning to `O=C1NC(=S)NC(=O)C1=Cc1cn(Cc2ccccc2)c2ccccc12`, the results for the negative-log IC50 (pIC50) in experiment [1] and in experiment [2] were 4.78 and 4.55, respectively. Also, in experiment [4], the inhibition came out at 20%.

`O=C1NC(=S)NC(=O)C1=Cc1ccc(OCc2ccccc2)cc1`: the pIC50 in experiment [1] was 4.90; in experiment [2] it was 4.98; in experiment [5], 5.01.

On to `COc1ccc2c(C=C3C(=O)NC(=S)NC3=O)cccc2c1`, for which the pIC50 is 4.65 in experiment [1], 5.22 in experiment [2] and 4.93 in experiment [5].

As to `O=C1NC(=S)NC(=O)C1=Cc1ccc(-c2ccccc2)cc1`, the pIC50 in experiment [1] is 4.52; in experiment [2], 4.30; in experiment [6] (read-out: IC50), 4.39.

With `C=CCN1C(=O)/C(=C/c2ccc(OCc3ccccc3)cc2)C(=O)NC1=S`, the results for the negative logarithm of the IC50 (pIC50) in experiment [1] and in experiment [2] were 4.17 and 4.43, respectively. In addition, the inhibition in experiment [3] came out at 13%. Also, the inhibition result in experiment [4] was “inactive”.

As to `O=C1CC(c2ccccc2)c2c(ccc3cc(Br)ccc23)O1` (stereo not given), the IC50 entry in experiment [1], in experiment [2] and in experiment [6] was “Not Active” throughout. Besides, the pIC50 in experiment [5] is 6.00.

For the origin of these results see ChEMBL document CHEMBL2203031, “Inhibitors of the NAD(+)-Dependent Protein Desuccinylase and Demalonylase Sirt5” (ACS Med Chem Lett, 2012).
